From ChEMBL document CHEMBL4145619, “Computer-Assisted Discovery of Retinoid X Receptor Modulating Natural Products and Isofunctional Mimetics” (J Med Chem, 2018)
Active and inactive are the calls of the source. No cut-off for these calls is given here.

How the values were obtained:
Type in all cases: cell-based
[1] = target: T1, Retinoic acid receptor RXR-beta (Homo sapiens) (UniProt P28702); assay: Transactivation of human Gal4-fused RXRbeta LBD expressed in HEK293T cells after 12 to 14 hrs by dual-glo luciferase assay relative to bexarotene
T1 sequence (whole entry): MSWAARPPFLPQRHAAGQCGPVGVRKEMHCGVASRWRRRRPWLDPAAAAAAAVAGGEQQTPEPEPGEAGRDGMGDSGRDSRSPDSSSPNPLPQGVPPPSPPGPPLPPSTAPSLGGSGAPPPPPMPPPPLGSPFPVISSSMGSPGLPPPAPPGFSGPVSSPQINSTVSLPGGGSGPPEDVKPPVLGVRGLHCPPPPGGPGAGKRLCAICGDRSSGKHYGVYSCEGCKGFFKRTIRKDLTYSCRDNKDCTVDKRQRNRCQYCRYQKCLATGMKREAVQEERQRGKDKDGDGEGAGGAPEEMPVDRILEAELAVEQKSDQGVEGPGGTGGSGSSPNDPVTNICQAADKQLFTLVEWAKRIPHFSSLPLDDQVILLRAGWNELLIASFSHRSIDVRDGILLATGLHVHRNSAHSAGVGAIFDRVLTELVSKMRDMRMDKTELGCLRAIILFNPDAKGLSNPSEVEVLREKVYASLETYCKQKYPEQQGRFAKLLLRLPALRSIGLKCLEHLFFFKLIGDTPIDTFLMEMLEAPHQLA

[2] = target: T2, Oxysterols receptor LXR-alpha (Homo sapiens) (UniProt Q13133); assay: Transactivation of human Gal4-fused LXRalpha LBD expressed in HEK293T cells at 30 uM after 12 to 14 hrs by dual-glo luciferase assay
T2 sequence (whole entry): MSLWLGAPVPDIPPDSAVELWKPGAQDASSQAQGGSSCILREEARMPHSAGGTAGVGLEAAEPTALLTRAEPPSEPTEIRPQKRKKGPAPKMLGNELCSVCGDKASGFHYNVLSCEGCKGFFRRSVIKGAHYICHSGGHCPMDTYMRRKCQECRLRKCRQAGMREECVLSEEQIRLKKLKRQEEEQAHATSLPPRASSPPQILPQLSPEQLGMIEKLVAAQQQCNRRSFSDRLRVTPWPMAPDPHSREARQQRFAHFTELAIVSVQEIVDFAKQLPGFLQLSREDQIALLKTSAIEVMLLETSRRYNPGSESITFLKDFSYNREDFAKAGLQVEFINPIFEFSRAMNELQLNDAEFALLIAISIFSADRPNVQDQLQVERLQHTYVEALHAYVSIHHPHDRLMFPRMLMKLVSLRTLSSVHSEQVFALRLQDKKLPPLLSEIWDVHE
Summary of the method: (§1)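 Single-concentration selectivity profiling in Gal4-hybrid reporter gene assays in HEK293T cells. Each nuclear receptor construct (RAR, PPAR, LXR, FXR, CAR, VDR, PXR, RXR) was tested at 30 μM.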

[3] = target: T3, Retinoic acid receptor beta (Homo sapiens) (UniProt P10826); assay: Transactivation of human Gal4-fused RARbeta LBD expressed in HEK293T cells at 30 uM after 12 to 14 hrs by dual-glo luciferase assay; summary of the method: as §1
T3 sequence (whole entry): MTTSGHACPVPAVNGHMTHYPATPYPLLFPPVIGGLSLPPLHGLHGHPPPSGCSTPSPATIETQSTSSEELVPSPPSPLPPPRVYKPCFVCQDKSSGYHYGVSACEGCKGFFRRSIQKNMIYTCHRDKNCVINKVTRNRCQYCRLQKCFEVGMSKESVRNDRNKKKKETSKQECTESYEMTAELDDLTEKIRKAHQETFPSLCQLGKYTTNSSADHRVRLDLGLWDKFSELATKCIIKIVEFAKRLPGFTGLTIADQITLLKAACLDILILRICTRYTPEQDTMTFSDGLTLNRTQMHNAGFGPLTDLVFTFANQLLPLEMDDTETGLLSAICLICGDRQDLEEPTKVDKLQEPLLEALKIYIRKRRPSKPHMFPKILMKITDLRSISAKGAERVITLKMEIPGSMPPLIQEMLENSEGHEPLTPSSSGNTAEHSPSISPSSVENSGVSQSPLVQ

[4] = target: T4, Peroxisome proliferator-activated receptor delta (Homo sapiens) (UniProt Q03181); assay: Transactivation of human Gal4-fused PPARdelta LBD expressed in HEK293T cells at 30 uM after 12 to 14 hrs by dual-glo luciferase assay; summary of the method: as §1
T4 sequence (whole entry): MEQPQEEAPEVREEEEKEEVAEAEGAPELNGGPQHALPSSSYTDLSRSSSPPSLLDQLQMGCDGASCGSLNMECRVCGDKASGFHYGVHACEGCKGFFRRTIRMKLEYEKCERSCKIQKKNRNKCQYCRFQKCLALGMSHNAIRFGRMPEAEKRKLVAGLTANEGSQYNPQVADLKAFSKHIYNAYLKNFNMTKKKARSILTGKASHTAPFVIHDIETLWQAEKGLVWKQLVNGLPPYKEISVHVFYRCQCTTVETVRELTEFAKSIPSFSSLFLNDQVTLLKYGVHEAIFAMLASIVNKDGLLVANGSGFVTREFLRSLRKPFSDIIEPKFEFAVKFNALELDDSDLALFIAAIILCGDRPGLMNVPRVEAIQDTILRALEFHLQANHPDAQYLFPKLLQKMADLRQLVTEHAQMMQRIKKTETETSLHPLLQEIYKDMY

HepG2 = assay: Cytotoxicity against human HepG2 cells assessed as reduction in cell viability up to 100 uM after 48 hrs by WST1 assay; settings: hepg2, 48 h
[5] = target: T5, Bile acid receptor (Homo sapiens) (UniProt Q96RI1); assay: Transactivation of human Gal4-fused FXR LBD expressed in HEK293T cells at 30 uM after 12 to 14 hrs by dual-glo luciferase assay; summary of the method: as §1
T5 sequence (whole entry): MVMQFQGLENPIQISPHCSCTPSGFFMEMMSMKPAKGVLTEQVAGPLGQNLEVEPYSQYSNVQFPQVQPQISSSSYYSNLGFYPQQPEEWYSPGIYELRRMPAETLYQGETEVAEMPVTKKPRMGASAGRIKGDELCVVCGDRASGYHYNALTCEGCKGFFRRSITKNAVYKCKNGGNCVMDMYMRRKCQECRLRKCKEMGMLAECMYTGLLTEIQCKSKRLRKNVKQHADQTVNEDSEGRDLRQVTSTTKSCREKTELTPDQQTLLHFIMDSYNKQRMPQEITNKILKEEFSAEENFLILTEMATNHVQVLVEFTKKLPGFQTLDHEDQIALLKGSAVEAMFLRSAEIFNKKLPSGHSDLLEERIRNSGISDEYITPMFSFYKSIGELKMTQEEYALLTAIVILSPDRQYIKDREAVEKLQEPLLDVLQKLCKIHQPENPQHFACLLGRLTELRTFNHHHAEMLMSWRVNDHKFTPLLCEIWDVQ

[6] = target: T1, Retinoic acid receptor RXR-beta (Homo sapiens); assay: Transactivation of human Gal4-fused RXRbeta LBD expressed in HEK293T cells at 30 uM after 12 to 14 hrs by dual-glo luciferase assay; summary of the method: as §1

- fold change (FC) [1]: 69
- Activity [2]: inactive
- Activity [3]: inactive
- Activity [4]: inactive
- Activity [5]: inactive
- Activity [6]: Active
SMILES: CC1=C2[C@H](/C=C(\C)C(=O)O)CC[C@@H](C)[C@H]2CC1 [VALERENIC ACID]
- Activity (HepG2): Non-Toxic
